The test system of assay [1] is NCI-H1975. Description: Inhibition of cell invasion in human NCI-H1975 cells expressing EGFR L858R/T790M mutant assessed at 500 nM measured after 42 hrs by transwell assay. Format: functional. Also on record: scale not given: the % may be the effect or the level left. The procedure, abridged:
(§1)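 GFP-expressing H1975 cells were trypsinised and resuspended in serum-free medium containing compound. Seeded into Matrigel-coated transwell inserts (8 µm pores) above RPMI 1640 full growth medium, at 37 °C and 5% CO₂. Invaded cells imaged by fluorescence microscopy in five random fields per insert and counted. Three independent repeats.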

Assay [2] relates to Protein cereblon/Epidermal growth factor receptor (Homo sapiens), P00533+Q96SW2 [UNDEFINED MUTATION]. Description: Protac activity at CRBN/EGFR exon19 deletion/T790M mutant in human PC-9 cells transfected with BRCA1 assessed as induction of EGFR degradation at 1 to 1000 nM measured after 48 hrs by Western blot assay. Conditions: dose 1-1000 nM. Format: cell-based. The procedure, abridged:
(§2)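 Cells seeded at 1-3X10^5/well and treated one day later with compounds at the concentrations and times given. Lysed in RIPA buffer with protease inhibitors. 15 µg protein run on 8% SDS-PAGE, transferred to nitrocellulose, probed for EGFR or phospho-EGFR, ECL detection. Lung lines kept in RPMI 1640 with 10% fetal calf serum, 37 °C, 5% CO2. DC50 is an estimated value. Repeated more than 3 times.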
In general terms: A western blot detects proteins with antibodies after separation by electrophoresis.

Assay [3] concerns Protein cereblon/Epidermal growth factor receptor (Homo sapiens), P00533+Q96SW2 [L858R,T790M]. Description: Protac activity at CRBN/EGFR L858R/T790M mutant in human NCI-H1975 cells assessed as increase in ratio of LC3B2 to LC3B1 under serum starvation condition at 0.3 uM measured after 16 hrs by Western blot assay. It counts as cell-based. The procedure, abridged:
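H1975 cells in RPMI 1640 with 10% serum. Autophagy was read by Western blot as the LC3B II/LC3B I ratio. Serum-free medium and rapamycin served as autophagy-inducing positive controls, and rapamycin was also combined with degrader. Where pretreatment applied, compounds were added for 2 h before a 16 h PROTAC treatment.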

In assay [4] the target is T1, Protein cereblon/Epidermal growth factor receptor (Homo sapiens, UniProt P00533+Q96SW2). Nature of the assay: Protac activity at CRBN/EGFR in human NCI-H1975 cells assessed as induction of EGFR degradation by Western blot assay. It counts as cell-based.
The test system of assay [5] is NCI-H1975. Nature of the assay: Antimigratory activity in human NCI-H1975 cells expressing EGFR L858R/T790M mutant at 300 to 500 nM measured after 24 hrs by wound healing assay. It counts as functional, cell-based. To be noted: dose 300-500 nM. The essentials:
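H1975 cells seeded in 24-well plates, scratched at confluence with a pipette tip 24 h later and washed three times with PBS. Then incubated with degrader at 300 or 500 nM. Six photos per well taken at set time points, and the uncovered wound area quantified.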

For assay [6], the target named is T1, Protein cereblon/Epidermal growth factor receptor. Nature of the assay: Protac activity at CRBN/EGFR in human PC-9 cells assessed as induction of EGFR degradation by Western blot assay. Format: cell-based.
For assay [7], the system named is Protein cereblon/Epidermal growth factor receptor (Homo sapiens), P00533+Q96SW2 [L858R,T790M]. Description: Protac activity at CRBN/EGFR L858R/T790M mutant in human NCI-H1975 cells assessed as induction of EGFR degradation at 30 to 500 nM by Western blot assay. Format: cell-based. To be noted: dose 30-500 nM, time 16-48 hrs, TDE = time-dependent effect.
In assay [8] the test system is Protein cereblon/Epidermal growth factor receptor (Homo sapiens), P00533+Q96SW2 [UNDEFINED MUTATION]. Nature of the assay: Protac activity at CRBN/EGFR exon 19 deletion mutant in human PC-9 cells assessed as induction of EGFR degradation at >10 nM measured after 48 hrs by Western blot assay. It counts as cell-based. Conditions: dose nM >10, time 48.0 hrs. The essentials:
as §2

The subject of a further assay is A549. Nature of the assay: Antiproliferative activity against human A549 cells assessed as inhibition of cell growth measured after 72 hrs by CCK-8 assay. Conditions: A549, 72 h. Format: functional, cell-based. The essentials:
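Cells seeded at 3000 cells/well in 96-well plates and treated with graded compound concentrations one day later for 72 h. CCK-8 was added for 1–4 h and absorbance read at 450 nm. Lung cancer lines were kept in RPMI 1640 with 10% fetal calf serum at 37 °C and 5% CO₂.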
For orientation: Formazan colour is commonly taken as a measure of viable cells.

For assay [9], the system named is NCI-H1975. Description: Cell cycle arrest in human NCI-H1975 cells expressing EGFR L858R/T790M mutant assessed as increase of cell population in G0/G1 phase at […] measured after 48 hrs by RNaseA/propidium iodide staining based flow cytometry. Format: functional. To be noted: dose lower 0.03 nM. The procedure, abridged:
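H1975 cells (1 × 10⁵/well, 6-well plates) treated one day after seeding at the indicated concentrations for 48 h. Washed in cold PBS, fixed in cold ethanol at −20 °C for over 24 h, then stained with PI/RNase for 30 min at 37 °C in the dark. Phase distribution measured by flow cytometry.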
On the technique in general: In flow cytometry, cells or beads pass a laser one at a time.

For assay [10], the system named is Protein cereblon/Epidermal growth factor receptor (Homo sapiens), P00533+Q96SW2 [L858R,T790M]. Description: Protac activity at CRBN/EGFR L858R/T790M mutant in human NCI-H1975 cells assessed as induction of EGFR degradation at 300 nM measured after 8 to 72 hrs by Western blot assay relative to control. Format: cell-based. Conditions: time 8-72 hrs.
Assay [11] shares this test system. Description: Protac activity at CRBN/EGFR L858R/T790M mutant in human NCI-H1975 cells assessed as induction of EGFR degradation measured after 48 hrs by Western blot assay. To be noted: dose 30-500 nM. It counts as cell-based. The essentials: as §2
For assay [12] the test system is unchanged. Description: Protac activity at CRBN/EGFR L858R/T790M mutant in human NCI-H1975 cells assessed as induction of EGFR degradation at 30 nM measured after 16 hrs by Western blot assay. It counts as cell-based. The essentials:
as §2

The subject of assay [13] is Protein cereblon/Epidermal growth factor receptor (Homo sapiens), P00533+Q96SW2 [UNDEFINED MUTATION]. Description: Protac activity at CRBN/EGFR exon19 deletion/T790M mutant in human PC-9 cells transfected with BRCA1 assessed as induction of EGFR degradation at 1 to 1000 nM measured after 16 hrs by Western blot assay. It counts as cell-based. To be noted: dose 1-1000 nM. The essentials: as §2

The subject of assay [14] is NCI-H1975. Description: Inhibition of cell invasion in human NCI-H1975 cells expressing EGFR L858R/T790M mutant assessed at 500 nM measured after 18 hrs by transwell assay. Also on record: scale not given: the % may be the effect or the level left. Format: functional. The essentials: as §1
Assay [15] relates to Protein cereblon/Epidermal growth factor receptor (Homo sapiens), P00533+Q96SW2 [L858R,T790M]. Description: Protac activity at CRBN/EGFR L858R/T790M mutant in human NCI-H1975 cells assessed as induction of EGFR degradation at 300 nM incubated for 24 hrs followed by compound washout and measured 72 hrs after drug removal by Western blot assay. It counts as cell-based. The essentials:
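H1975 cells were treated with 300 nM PROTAC for 24 h. Medium was removed, cells were washed 3 times with PBS, and fresh RPMI 1640 with 10% fetal calf serum was added. Cells were harvested at time points up to 72 h after drug removal, and total EGFR was measured by Western blot.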

The target in assay [16] is T1, Protein cereblon/Epidermal growth factor receptor. Nature of the assay: Protac activity at CRBN/EGFR in human PC-9 cells assessed as induction of EGFR degradation by Western blot assay relative to control. It counts as cell-based. The procedure, abridged:
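PC9 cells (EGFR Ex19del) seeded at 1–3 × 10⁵/well in 12-well plates and treated the next day with graded degrader concentrations for 48 h. Lysed in RIPA buffer with protease inhibitors, 15 µg protein resolved on 8% SDS-PAGE, and EGFR detected by immunoblot with ECL. DC50 estimated from blots; experiments repeated more than 3 times.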

The test system of assay [17] is Protein cereblon/Epidermal growth factor receptor (Homo sapiens), P00533+Q96SW2 [L858R,T790M]. Nature of the assay: Protac activity at CRBN/EGFR L858R/T790M mutant in human NCI-H1975 cells assessed as induction of EGFR degradation at 50 nM measured after 16 hrs by Western blot assay. It counts as cell-based. The essentials:
as §2

pIC50: −log10 of the molar value. Activity calls are given as the source filed them. The rule behind the calls is not given here. A value given as a limit tells only on which side of the number the result lay.

A word on the DC50: it is the midpoint of the concentration-degradation curve. A word on the pIC50: it is −log10 of the IC50, conventionally taken in molar units.

Turning to `C=CC(=O)Nc1cc2c(Nc3ccc(F)c(Cl)c3)ncnc2cc1OCCCN1CCN(C(=O)CCCCCCNc2cccc3c2C(=O)N(C2CCC(=O)NC2=O)C3=O)CC1` (stereo not given), the Activity with NCI-H1975 [1] was 40%; in assay [7] it was “Tde”; in [8], “Dose-Dependent Effect”; in assay [10], 98%; in assay [11], “Dose-Dependent Effect”; with NCI-H1975 [14], 38%. For the same molecule, the outcome in assay [2] and in [13] was inactive. The result (in assay [3]; in the assay on NCI-H1975 [5]; in the assay on NCI-H1975 [9]; in assay [12]; in assay [15]) was Active. In addition, the DC50 in assay [4] is below 0.03 µM; in [6], 0.03 µM. In the assay with A549, the pIC50 is below 5.00.

`C=CC(=O)Nc1cc2c(Nc3ccc(F)c(Cl)c3)ncnc2cc1OCCCN1CCN(C(=O)CCCCCNc2cccc3c2C(=O)N(C2CCC(=O)NC2=O)C3=O)CC1` (stereo not given): the %max in assay [16] turned out to be 40%. Also, the result in assay [2] and in assay [13] was inactive. Moreover, the result (in assay [3]; in [17]; in the assay on NCI-H1975 [9]; in assay [15]) was Active. The values for the DC50 in assay [4] and in assay [6] were 0.03 µM and 0.1 µM, respectively. The Activity result in assay [7] was “Tde”; in [8], “Dose-Dependent Effect”; in assay [10], 98%; in assay [11] it was “Dose-Dependent Effect”. Moreover, the negative-log IC50 (pIC50) in the assay with A549 was below 5.00.
